Bioassay records as filed in PubChem BioAssay.
Only a selection was taken, and hits are over-represented in it overall.
UPR XBP1 act: activators of adaptive arm of unfolded protein response (XBP1). CHO-XBP1 luciferase reporter, IRE1-XBP1 UPR activation, luminescence; percent of tunicamycin response, DMSO as zero. 0.33% of 330,000 active. activation, % at 20 µM. AID 463104;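 active = versus positive control, 20 µM dose yields 30% or more activation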
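Assay system: IRE1-XBP1 luciferase reporter CHO line. Input: 1000 cells/well. Buffer or medium: F12 with 10% serum. Doses: 20 µM, 1% DMSO. Times: overnight seeding at 37 °C, 6 h compound treatment at 37 °C. Technique: Steady-Glo luciferase glow luminescence, 10 min after reagent addition.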
VLA-4 inh: inhibition in a human VLA-4 binding assay | P13612 | VLA-4 expressing cells, ligand binding flow cytometry | inhibition, % (about 7 µM as worked out from the volumes in the protocol) | 0.2% of 330,000 active | AID 2557; in the data active = inhibition above about 50%
B2AR ag: human beta-2 adrenergic receptor agonism by FAP | P07550 | Am2.2-beta2AR cells, FAP receptor internalization, flow cytometry | response, % (concentration not given with the values) | 0.43% of 340,000 active | AID 504454;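 active = response above a set limit, near 3 SD of response in nonfluorescent compounds, cut at about 42% in these data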
Target sequence (P07550 whole entry, looked up): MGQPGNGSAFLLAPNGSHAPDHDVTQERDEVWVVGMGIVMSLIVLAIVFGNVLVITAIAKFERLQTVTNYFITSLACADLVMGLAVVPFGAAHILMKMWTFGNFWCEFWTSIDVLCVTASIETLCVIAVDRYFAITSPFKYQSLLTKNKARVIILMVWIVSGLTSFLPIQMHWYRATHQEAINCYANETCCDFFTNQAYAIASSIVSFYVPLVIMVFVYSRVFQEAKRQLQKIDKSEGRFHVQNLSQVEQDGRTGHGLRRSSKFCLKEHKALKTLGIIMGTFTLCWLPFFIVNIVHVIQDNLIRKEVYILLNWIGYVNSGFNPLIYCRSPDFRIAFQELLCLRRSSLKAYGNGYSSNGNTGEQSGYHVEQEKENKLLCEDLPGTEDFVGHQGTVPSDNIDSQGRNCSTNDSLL
CHOP UPR activ: apoptotic UPR (CHOP) activation | CHO-CHOP luciferase reporter, luminescence; percent of tunicamycin response over DMSO baseline | activation, % at 10 µM | 0.34% of 330,000 active | AID 449763;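 active = at 10 µM dose, activation of 40% or more, normalized to positive control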
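Assay system: CHO-CHOP cells, stable luciferase reporter of PERK-eIF2a-CHOP signalling / Buffer or medium: F12 plus 10% serum / Compound dosing: one dose, 10 µM in 0.5% DMSO / Times: 6 h compound treatment, 37 °C / Technique: luciferase luminescence / Read-out: % reporter activation, DMSO baseline versus tunicamycin full activation / Benchmarks: tunicamycin and DMSO controls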
CHOP inh: inhibitors of CHOP induction in ER stress response; CHO-K1 CHOP-promoter luciferase, tunicamycin-induced, 15-18 h; inhibition, % at 10 µM; 3.8% of 220,000 active;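 active = compounds that reduced the stress-induced luciferase reporter signal by more than about 70% of percent inhibition, limit read from the data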
Numbers stand for hits; n = inactive; x = not tested or not shown.

SMILES	UPR XBP1 act	VLA-4 inh	B2AR ag	CHOP UPR activ	CHOP inh
COC(=O)c1cc(C(=O)OC)n(Cc2ccc(F)cc2)c1C	n	n	n	n	n
Cc1cccc(CN2C(=O)N/C(=C/c3ccc(C)s3)C2=O)c1	n	n	n	n	90
CC(=O)Nc1ccc(C(=O)OCc2ccc(Cl)c(Cl)c2)cc1	n	n	n	n	n
O=C(OCc1ccc(Cl)cc1)c1cnccn1	n	n	n	n	82
CCC(C)NC(=O)C1CCN(S(=O)(=O)c2cc([N+](=O)[O-])ccc2Cl)CC1 (stereo unspecified)	n	n	n	n	n
CCCCCc1nnc(NC(=O)OCCC)s1	n	n	n	n	n
CC1(C)Cc2c(cnn2-c2ccccc2)-c2c1c1ccccc1n2CC(O)CCl (stereo unspecified)	n	n	n	n	94.0
CC(=O)N1CCC(N(CCCOC(C)C)S(=O)(=O)c2ccc([N+](=O)[O-])cc2)CC1	n	n	n	n	x
Cc1cccc(NC(=O)c2cc([N+](=O)[O-])ccc2NC2CCCCC2)c1	n	n	n	n	73
COc1ccc(CCNc2cc(N3CCN(C(=O)c4ccccc4F)CC3)ccc2[N+](=O)[O-])cc1OC	n	n	n	n	n
CCOc1ccc(-c2ccc(/C=C3/C(=N)N4C(C)=CSC4=NC3=O)o2)c([N+](=O)[O-])c1	n	n	n	n	88
O=C(N/N=C1\CCCc2c1[nH]c1ccc(Cl)cc21)c1ccncc1	n	n	45	n	x
Cc1cc(C(=O)COC(=O)c2cccnc2Cl)c(C)n1CC1CCCO1 (stereo unspecified)	n	n	n	n	80
Cc1ccc(-c2cn3nc(C)c(C)nc3n2)cc1	n	n	n	n	81
COc1ccc(/C=C2\SC(=O)N(CC(=O)NNC(=O)c3ccccc3O)C2=O)cc1	n	n	n	n	78.3
N#Cc1ccc(NC(=O)Nc2ccc(Cl)cc2)cc1	n	n	n	n	78
Cc1ccnc(NC(=O)Nc2ccc(F)cc2)c1	n	n	n	n	n
O=C/C(=C\Nc1ccc(Br)cc1)c1nc2ccccc2o1	n	n	n	n	74
COc1ccccc1-c1nc(C(N)=O)c2[nH]c(=O)n(-c3cccc(C)c3)c2n1	n	n	n	n	n
CCOc1ccc(OCC)c(NC(=O)c2nnn(CC(=O)Nc3cc(C)cc(C)c3)c2N)c1	n	n	n	n	x
COc1ccc(NC(=O)NC23CC4(C)CC(C)(CC(C)(C4)C2)C3)cc1	n	n	n	n	70
Cc1cc(C)c2oc(-c3cccc(NC(=O)c4ccc(F)cc4)c3)nc2c1	n	n	n	n	91
CN(CCOCCOc1ccc2ccccc2c1)Cc1ccccc1	n	n	n	n	71
CCOc1ccccc1-c1nc(-c2cc3ccc(C)cc3[nH]c2=O)no1	n	n	n	n	71.7
CCN1C(=O)[C@@H]2[C@@H](c3ccc(-c4ccc(Cl)c(Cl)c4)c(OC)c3)N3CCC[C@@]3(C(=O)OC)[C@@H]2C1=O	n	n	n	n	x
SMILES	UPR XBP1 act	VLA-4 inh	B2AR ag	CHOP UPR activ	CHOP inh
COC(=O)C1=C(C)N(Cc2ccccc2)C(=NCCc2cccnc2)N[C@H]1c1ccccc1	n	n	n	n	x
O=S(=O)(NCc1cc(-c2ccc(Cl)cc2)no1)c1ccccc1	n	n	n	n	n
CS(=O)(=O)Nc1nc2n(n1)C(c1ccccc1)CC(c1ccccc1)N2 (stereo unspecified)	n	n	n	n	n
Cc1onc(-c2ccccc2Cl)c1C(=O)N1CCCC1	n	n	n	n	x
Cc1cccc(C=Nc2ccc3c4c(cccc24)CC3)c1O	n	n	n	n	n
O=C(Nc1ccncc1)c1c(F)c(F)c(F)c(F)c1F	n	n	n	n	x
O=C(Nc1ccccc1)c1ccccc1NS(=O)(=O)c1ccc(Cl)s1	n	n	n	n	n
COc1cc(-c2nnc(COc3ccc(Cl)cc3C)o2)cc(OC)c1OC	n	n	n	n	72
Cc1ccc(/C=N/N2CCN(Cc3cccc4ccccc34)CC2)o1	n	n	n	n	72
O=C(NNS(=O)(=O)c1ccc([N+](=O)[O-])cc1)c1ccc([N+](=O)[O-])cc1	n	n	n	n	x
